By IC50 is commonly meant the midpoint of a concentration-inhibition curve. Usually Ki stands for the equilibrium dissociation constant of an inhibitor or competing ligand from its target.

This note sets out measurements from PMC12263870 (Scientific Reports, 2025).

Assay [1] relates to BSA-glycation mediated methylglyoxal (MG). In words: Anti-glycation assay: BSA-glycation mediated methylglyoxal. In kind it is biochemical, bovine. Particulars: for BSA-glycation mediated MG % Inhibition at 500 µM: mean ± SD; for IC50: read-out: BSA-glycation inhibition category by IC50 criteria, category in words. In a few lines:
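Fluorescence anti-glycation assay. BSA (10 mg/mL) was in 0.1 M phosphate buffer pH 7.4 with 0.02% NaN3, and 14 mM methylglyoxal was in phosphate buffer. Test compound in DMSO was preincubated with buffer and methylglyoxal at 37°C for 2 h. BSA was then added and the mix incubated at 37°C for 1 day. Fluorescence (ex 370/em 450 nm) was read against a no-inhibitor blank. Aminoguanidine hydrochloride was the positive control. Triplicate, two independent experiments, mean ± SD.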

The next assay has as its target T1, α-amylase (Sus scrofa, UniProt P00690).
T1 sequence (P00690 16-511): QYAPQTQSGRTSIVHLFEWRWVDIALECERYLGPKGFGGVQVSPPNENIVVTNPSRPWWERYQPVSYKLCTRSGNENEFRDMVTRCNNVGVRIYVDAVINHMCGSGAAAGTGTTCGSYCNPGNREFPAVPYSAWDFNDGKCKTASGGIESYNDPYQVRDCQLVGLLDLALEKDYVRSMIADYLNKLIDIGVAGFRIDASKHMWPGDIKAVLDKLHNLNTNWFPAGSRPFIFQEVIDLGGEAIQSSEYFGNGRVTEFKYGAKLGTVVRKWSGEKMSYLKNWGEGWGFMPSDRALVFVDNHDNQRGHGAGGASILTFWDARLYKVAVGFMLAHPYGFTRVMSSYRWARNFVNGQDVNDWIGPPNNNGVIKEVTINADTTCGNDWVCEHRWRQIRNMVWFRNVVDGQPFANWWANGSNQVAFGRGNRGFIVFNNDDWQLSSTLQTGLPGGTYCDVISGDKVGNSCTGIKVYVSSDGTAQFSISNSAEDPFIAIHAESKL
Kind of assay: Inhibitory kinetic analysis. In kind it is biochemical, porcine. An outline of the steps: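 Porcine pancreatic α-amylase (type VI-B) in phosphate buffer pH 6.0 with 0.02% NaN3. Enzyme stock was 1 mg/mL and CNP-G3 stock 0.5 mM. Test compound and enzyme were preincubated at 37°C for 10 min, then CNP-G3 was added at varied concentrations for 30 min at 37°C, read at 405 nm. Three inhibitor concentrations were used. Inhibition type came from Lineweaver–Burk plots, Ki and Kis from secondary slope and intercept plots.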

For `Cl.N=C(N)NN` [Aminoguanidine hydrochloride, reference compound], in assay [1], the “BSA-glycation mediated MG % Inhibition at 500 µM” value was 79.66%.

On to `O=C1C[C@@H](c2ccc(O)cc2)Oc2cc(O)cc(O)c21` [Compound F11, Naringenin], for which the “BSA-glycation mediated MG % Inhibition at 500 µM” value in assay [1] was determined as 56.89%.

For the compound `O=c1cc(-c2ccc(O)c(O)c2)oc2cc(O)cc(O)c12` [Compound F3, Luteolin], in assay [1], the IC50 is 10.1 to 100 µM.

Take `O=c1c(O)c(-c2ccc(O)cc2O)oc2cc(O)cc(O)c12` [Compound F6, Morin]: the IC50 in assay [1] lay within 100 to 200 µM.

Turning to `O=c1cc(-c2ccc(O)cc2)oc2c(Br)c(O)c(Br)c(O)c12` [Compound F2a, 6,8-Dibromoapigenin], the IC50 in assay [1] was in the range of 10.1 to 100 µM.

Consider `O=C1C[C@@H](c2ccc(O)cc2)Oc2c(Br)c(O)c(Br)c(O)c21` [Compound F11a, 6,8-Dibromonaringenin], for which the IC50 in assay [1] lay in the range of 10.1 to 100 µM.

On to `O=c1c(O)c(-c2ccc(O)c(O)c2)oc2cc(O)cc(O)c12` [Compound F7, Quercetin], for which the IC50 in assay [1] fell in the range of 10.1 to 100 µM.

With `O=c1cc(-c2ccc(O)c(O)c2)oc2c(Br)c(O)c(Br)c(O)c12` [Compound F3a, 6,8-Dibromoluteolin], the Ki at α-amylase came to 0.18 µM. Besides, the “Inhibition type, α-amylase” value at α-amylase (Lineweaver-Burk plot, CNP-G3) is on record as “mixed-type”. In assay [1], the IC50 was 10.1 to 100 µM.
